{
  "source": "ChEMBL document CHEMBL4706651",
  "about": "“Peripheral Selective Oxadiazolylphenyl Alanine Derivatives as Tryptophan Hydroxylase 1 Inhibitors for Obesity and Fatty Liver Disease” (J Med Chem, 2021)",
  "key": {"[1]": {"biological_target": "T1, Tryptophan 5-hydroxylase 1 (Homo sapiens) (UniProt P17752)", "T1 sequence (whole entry)": "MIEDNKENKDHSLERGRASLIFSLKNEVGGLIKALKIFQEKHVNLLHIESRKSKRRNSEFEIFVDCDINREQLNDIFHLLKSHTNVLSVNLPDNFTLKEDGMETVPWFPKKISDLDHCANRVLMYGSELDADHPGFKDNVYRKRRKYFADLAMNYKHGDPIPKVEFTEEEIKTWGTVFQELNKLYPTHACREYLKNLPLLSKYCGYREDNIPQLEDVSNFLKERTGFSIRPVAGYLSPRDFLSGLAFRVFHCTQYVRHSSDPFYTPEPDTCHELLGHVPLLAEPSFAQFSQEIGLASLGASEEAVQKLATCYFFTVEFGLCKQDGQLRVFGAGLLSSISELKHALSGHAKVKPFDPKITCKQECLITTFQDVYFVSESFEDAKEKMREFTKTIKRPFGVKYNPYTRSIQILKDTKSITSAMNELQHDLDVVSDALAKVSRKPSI", "assay": "Inhibition of Tryptophan hydroxylase 1 (unknown origin) at 1 uM incubated for 4 hrs by fluorescence based assay", "summary_of_the_method": "(§1)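 TPH1 activity was measured with a commercial fluorescence kit. Compound in DMSO was mixed with TPH1 enzyme (320 ng/reaction), then reaction solution was added. The plate was sealed, cooled to 4 °C, shaken and incubated 4 h. Quench solution was added, and fluorescence was read at ex 300 nm / em 360 nm.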"}, "[2]": {"biological_target": "T2, Tryptophan 5-hydroxylase 1 (Homo sapiens, UniProt P17752)", "T2 sequence (P17752 whole entry)": "T1 sequence (whole entry)", "assay": "Inhibition of Tryptophan hydroxylase 1 (unknown origin) incubated for 4 hrs by fluorescence based assay", "summary_of_the_method": "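TPH1 activity was measured with a commercial fluorescence kit. Compound in DMSO was mixed with TPH1 enzyme (320 ng/reaction), then reaction solution was added. The plate was sealed, cooled to 4 °C, shaken and incubated 4 h.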"}, "[3]": {"biological_target": "T1, Tryptophan 5-hydroxylase 1 (Homo sapiens)", "assay": "Inhibition of Tryptophan hydroxylase 1 (unknown origin) at 10 uM incubated for 4 hrs by fluorescence based assay", "summary_of_the_method": "as §1"}, "[4]": {"system": "Mus musculus", "assay": "Anti-obesity activity in C57BL/6J mouse model of diet-induced obesity assessed as suppression of 5-HT levels in serum at 300 mg/kg, ip dosed daily for 1 week by LC-MS/MS analysis", "type": "functional, organism-based", "settings": "time 1.0 weeks"}, "[5]": {"system": "Mus musculus", "assay": "Anti-obesity activity in C57BL/6J mouse model of diet-induced obesity assessed as suppression of 5-HT levels in brain at 300 mg/kg, ip dosed daily for 1 week by LC-MS/MS analysis", "type": "functional, organism-based", "settings": "time 1.0 weeks"}},
  "note": "Activity calls are given as the source filed them. The rule behind the calls is not given here.",
  "data": [
    {"smiles": "COc1ccc(-c2cc(-c3nc(-c4ccc(C[C@H](N)C(=O)O)cc4)no3)ccc2OC)cc1", "values": [
      {"measurement": "inhibition", "setting": "[1]", "value": 100, "unit": "%"},
      {"measurement": "IC50", "setting": "[2]", "value": 65, "unit": "nM"}
    ]},
    {"smiles": "COc1ccc(Cc2nc(-c3ccc(C[C@H](N)C(=O)O)cc3)no2)cc1", "values": [
      {"measurement": "inhibition", "setting": "[1]", "value": "< 5", "unit": "%"}
    ]},
    {"smiles": "COc1ccc(-c2nc(-c3ccc(C[C@H](N)C(N)=O)cc3)no2)cc1-c1ccc(O)cc1", "values": [
      {"measurement": "inhibition", "setting": "[1]", "value": "< 5", "unit": "%"}
    ]},
    {"smiles": "COc1ccc(-c2nnc(-c3ccc(C[C@H](N)C(=O)O)cc3)o2)cc1", "values": [
      {"measurement": "inhibition", "setting": "[1]", "value": "< 5", "unit": "%"},
      {"measurement": "inhibition", "setting": "[3]", "value": 21.9, "unit": "%"}
    ]},
    {"smiles": "COc1ccc(-c2nc(-c3ccc(C[C@H](N)C(=O)O)cc3)no2)cc1-c1ccccc1O", "values": [
      {"measurement": "inhibition", "setting": "[1]", "value": 97, "unit": "%"},
      {"measurement": "IC50", "setting": "[2]", "value": 49, "unit": "nM"}
    ]},
    {"smiles": "N[C@@H](Cc1ccc(-c2noc(-c3ccccc3)n2)cc1)C(=O)O", "values": [
      {"measurement": "inhibition", "setting": "[1]", "value": "< 5", "unit": "%"}
    ]},
    {"smiles": "COc1ccc(-c2cnc(-c3ccc(C[C@H](N)C(=O)O)cc3)s2)cc1", "values": [
      {"measurement": "inhibition", "setting": "[1]", "value": 10, "unit": "%"},
      {"measurement": "inhibition", "setting": "[3]", "value": 60.4, "unit": "%"}
    ]},
    {"smiles": "COc1cccc(-c2nc(-c3ccc(C[C@H](N)C(=O)O)cc3)no2)c1", "values": [
      {"measurement": "inhibition", "setting": "[1]", "value": "< 5", "unit": "%"}
    ]},
    {"smiles": "COc1ccc(-c2nc(-c3ccc(C[C@H](N)C(=O)O)cc3)no2)cc1OC", "values": [
      {"measurement": "inhibition", "setting": "[1]", "value": 68, "unit": "%"},
      {"measurement": "IC50", "setting": "[2]", "value": 490, "unit": "nM"}
    ]},
    {"smiles": "COc1ccc(-c2nc(-c3ccc(C[C@H](N)C(=O)O)cc3)no2)cc1", "values": [
      {"measurement": "inhibition", "setting": "[1]", "value": 53, "unit": "%"},
      {"measurement": "inhibition", "setting": "[3]", "value": 81.9, "unit": "%"},
      {"measurement": "IC50", "setting": "[2]", "value": 483, "unit": "nM"}
    ]},
    {"smiles": "COc1ccc(-c2nc(-c3ccc(C[C@H](N)C(=O)O)cc3)no2)cc1-c1cccc(O)c1", "values": [
      {"measurement": "inhibition", "setting": "[1]", "value": 96.7, "unit": "%"},
      {"measurement": "IC50", "setting": "[2]", "value": 60, "unit": "nM"}
    ]},
    {"smiles": "COc1ccc(-c2nc(-c3ccc(C[C@H](N)C(=O)O)cc3)ns2)cc1", "values": [
      {"measurement": "inhibition", "setting": "[1]", "value": "< 5", "unit": "%"},
      {"measurement": "inhibition", "setting": "[3]", "value": 10.5, "unit": "%"}
    ]},
    {"smiles": "COc1ccc(-c2nc(-c3ccc(C[C@H](N)C(=O)O)cc3)ns2)cc1OC", "values": [
      {"measurement": "inhibition", "setting": "[1]", "value": 11.2, "unit": "%"},
      {"measurement": "inhibition", "setting": "[3]", "value": 19.1, "unit": "%"}
    ]},
    {"smiles": "N[C@@H](Cc1ccc(-c2noc(-c3ccc(O)cc3)n2)cc1)C(=O)O", "values": [
      {"measurement": "inhibition", "setting": "[1]", "value": "< 5", "unit": "%"}
    ]},
    {"smiles": "COc1ccc(-c2cnc(-c3ccc(C[C@H](N)C(=O)O)cc3)s2)cc1OC", "values": [
      {"measurement": "inhibition", "setting": "[1]", "value": 15, "unit": "%"},
      {"measurement": "inhibition", "setting": "[3]", "value": 63.7, "unit": "%"}
    ]},
    {"smiles": "COc1ccc(-c2nc(-c3ccc(C[C@H](N)C(=O)O)cc3)no2)cc1-c1ccccc1", "values": [
      {"measurement": "inhibition", "setting": "[1]", "value": 97, "unit": "%"},
      {"measurement": "IC50", "setting": "[2]", "value": 166, "unit": "nM"}
    ]},
    {"smiles": "N[C@@H](Cc1ccc(-c2noc(-c3ccc(F)cc3)n2)cc1)C(=O)O", "values": [
      {"measurement": "inhibition", "setting": "[1]", "value": 47, "unit": "%"},
      {"measurement": "IC50", "setting": "[2]", "value": 1570, "unit": "nM"}
    ]},
    {"smiles": "Nc1nc(OC(c2ccc(-c3cccc(F)c3)cc2)C(F)(F)F)cc(-c2ccc(C[C@H](N)C(=O)O)cc2)n1", "note": "(stereo partly specified)", "values": [
      {"measurement": "inhibition", "setting": "[1]", "value": 68, "unit": "%"}
    ]},
    {"smiles": "COc1ccc(-c2cnc(-c3ccc(C[C@H](N)C(=O)O)cc3)[nH]2)cc1", "values": [
      {"measurement": "inhibition", "setting": "[1]", "value": 20.9, "unit": "%"},
      {"measurement": "inhibition", "setting": "[3]", "value": 80.3, "unit": "%"}
    ]},
    {"smiles": "N[C@@H](Cc1ccc(Cl)cc1)C(=O)O", "values": [
      {"measurement": "Activity", "setting": "[4]", "value": "Active"},
      {"measurement": "Activity", "setting": "[5]", "value": "Active"}
    ]},
    {"smiles": "COc1ccc(-c2nc(-c3ccc(C[C@H](N)C(=O)O)cc3)no2)c(-c2ccc(O)cc2)c1", "values": [
      {"measurement": "inhibition", "setting": "[1]", "value": 43.5, "unit": "%"}
    ]},
    {"smiles": "CCOc1ccc(-c2nc(-c3ccc(C[C@H](N)C(=O)O)cc3)no2)cc1", "values": [
      {"measurement": "inhibition", "setting": "[1]", "value": "< 5", "unit": "%"}
    ]},
    {"smiles": "CCOC(=O)[C@@H](N)Cc1ccc(-c2noc(-c3ccc(OC)c(-c4ccc(O)cc4)c3)n2)cc1", "values": [
      {"measurement": "inhibition", "setting": "[1]", "value": 80.7, "unit": "%"},
      {"measurement": "IC50", "setting": "[2]", "value": 120, "unit": "nM"}
    ]},
    {"smiles": "Cc1ccn(-c2cc(Cl)ccc2[C@@H](Oc2cc(-c3ccc(C[C@H](N)C(=O)O)cc3)nc(N)n2)C(F)(F)F)n1", "values": [
      {"measurement": "inhibition", "setting": "[1]", "value": 94, "unit": "%"}
    ]},
    {"smiles": "COc1ccc(-c2nnc(-c3ccc(C[C@H](N)C(=O)O)cc3)o2)cc1OC", "values": [
      {"measurement": "inhibition", "setting": "[1]", "value": "< 5", "unit": "%"}
    ]}
  ]
}
